Compound activity from PubChem BioAssay.
STAT1 act: STAT1 signaling activators, primary screen, cell-based, HTS, luciferase reporter | AID 932, 2007 | activation (% of control), % at 5.5 µM | actives 2.6% (n = 200,000) | NIH 3T3 STAT1-luciferase reporter, IFN-gamma, luminescence; 100% = IFN-gamma alone, no compound;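 active = activation above the screen-wide mean activation plus 3 SD, cut at about 130% in these data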;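 note: raw ratio to IFN-gamma control signal so 100% means no change and 0% no light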
FLuc stim CS: FLuc activators, initial screening, artefact control for FLuc-dependent activation tests, biochemical, ATPlite luminescence; activation factor at 10 µM; 200,000 tested, under 10 active; ATPlite luciferase biochemical, 10 min; 0 = ATP-free wells, 1 = DMSO control; AID 1027, 2008; Luciferin 4-monooxygenase (Photinus pyralis), P08659;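 active = luciferase activation factor, scaled between plate controls, of at least 2 with compound at 10 µM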
Target sequence (P08659 whole entry, looked up): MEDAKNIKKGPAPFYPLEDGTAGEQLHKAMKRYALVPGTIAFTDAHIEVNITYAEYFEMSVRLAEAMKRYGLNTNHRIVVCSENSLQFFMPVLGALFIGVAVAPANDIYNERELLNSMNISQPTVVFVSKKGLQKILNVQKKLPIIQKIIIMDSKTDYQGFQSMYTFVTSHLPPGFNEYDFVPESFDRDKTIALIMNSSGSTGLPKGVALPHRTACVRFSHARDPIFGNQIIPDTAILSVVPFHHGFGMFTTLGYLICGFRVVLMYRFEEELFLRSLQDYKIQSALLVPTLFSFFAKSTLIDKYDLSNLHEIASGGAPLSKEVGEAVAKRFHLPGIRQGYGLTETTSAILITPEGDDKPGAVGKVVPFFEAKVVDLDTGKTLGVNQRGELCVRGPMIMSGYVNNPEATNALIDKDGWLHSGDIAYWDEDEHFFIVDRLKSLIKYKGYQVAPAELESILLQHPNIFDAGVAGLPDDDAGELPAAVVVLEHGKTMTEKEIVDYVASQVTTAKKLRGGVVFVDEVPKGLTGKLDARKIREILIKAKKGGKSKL
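Assay system: Luciferase/luciferin detection reagent, cell-free biochemical luciferase assay / Also added: ATP substrate / Schedule: 10 min at ambient temperature / Measured by: luminescence measurement of luciferase light output / Benchmarks: low control with PBS replacing ATP, high control enzyme plus ATP without compound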
FLuc inhib CS: firefly luciferase enzyme inhibitors, primary screen, artefact control for luciferase-based inhibitor screens, biochemical, luminescence, ATPLite; Luciferin 4-monooxygenase (Photinus pyralis), P08659; 10 min; inhibition, % at 10 µM; actives 1.5% (n = 200,000); AID 1006, 2008;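 active = inhibition above about 50% when tested at 10 µM, limit read from the data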
Pf gamet viab: late stage P. falciparum gametocyte viability inhibitors, primary screen, ATP luminescence, HTS | P. falciparum stage V gametocytes, 24 h | inhibition, % at 10.9 µM | actives 0.065% (n = 150,000) | AID 743093, 2013;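 active = inhibition above the mean plus 3 SD of compounds within the control limits, set per campaign, cut at about 38% in these data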;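 note: 0% = DMSO wells and 100% = medium only without gametocytes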
NF-kB expr up: activators of NF-kB expression in neurons, primary screen, cell-based, HTS. fold change at 12.5 µM. actives 1.6% (n = 190,000). human neuronal cells, NF-kB reporter expression; active compounds read high; in the data active = fold change above about 3.3
APP 5'UTR act: activators of APP 5'UTR luciferase reporter, primary screen, SH-SY5Y cells. SH-SY5Y APP 5'UTR luciferase reporter, luminescence; zero percent = DMSO vehicle wells. activation, % at 2 µM. actives 1% (n = 190,000). AID 1276, 2008;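 active = activation above a set limit, based on mean plus 3 SD of controls, cut at about 140% in these data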
The depositor's hits bear a star. An excerpt weighted towards active compounds, which were near 3.5% of everything screened.

COc1ccccc1NC(=O)CSc1nnc(-c2ccc(C)cc2)o1 was read as STAT1 act 110, FLuc stim CS 1, FLuc inhib CS -1, Pf gamet viab -13 and APP 5'UTR act 181*.
`COc1ccc(-c2ccc(SCC(=O)Nc3cccc(C(C)=O)c3)nn2)cc1OC` gave STAT1 act 102, FLuc stim CS 0.4, FLuc inhib CS 61*, Pf gamet viab 7, NF-kB expr up 1.1 and APP 5'UTR act 43.
Screening CCN(CC)CCCN(C(=O)c1cccs1)c1nc(-c2ccc(OC)cc2)cs1 returned STAT1 act 105, FLuc stim CS 1, FLuc inhib CS -3, NF-kB expr up 0.89 and APP 5'UTR act 5.
Screening c1ccc2oc(C3=NNC(=NC4CC4)SC3)cc2c1 returned STAT1 act 117, FLuc stim CS 0.2, FLuc inhib CS 79*, Pf gamet viab 15 and NF-kB expr up 2.4.
Screening O=C(COC(=O)/C=C/c1ccco1)Nc1ncc(Cl)cc1Cl returned STAT1 act 96, FLuc stim CS 1, FLuc inhib CS -4, Pf gamet viab 9, NF-kB expr up 1.1 and APP 5'UTR act 2.
Screening C/C(=N\Nc1c([N+](=O)[O-])c(C)nn1C)c1ccc(F)cc1F returned STAT1 act 106, FLuc stim CS 1, FLuc inhib CS -4, Pf gamet viab -7, NF-kB expr up 1.2 and APP 5'UTR act -1.
`COc1ccc(N=CC2=C(O)c3ccccc3C2=O)cc1` gave STAT1 act 96, FLuc stim CS 0.1, FLuc inhib CS 92*, NF-kB expr up 1.4 and APP 5'UTR act 137*.
`Cc1cccc(CCNC(=O)c2nnc(Cc3ccc(Cl)cc3)o2)c1` gave STAT1 act 102, FLuc stim CS 1.1, FLuc inhib CS -9, NF-kB expr up 1.1 and APP 5'UTR act 13.
Cc1ccnc(NC(=O)Nc2cccc(F)c2)n1 was read as STAT1 act 145*, FLuc stim CS 0.9, FLuc inhib CS 7, Pf gamet viab -2 and APP 5'UTR act 150*.
Screening CC(C)(C)C(=O)Nc1cc2nn(-c3ccccc3)nc2cc1Cl returned STAT1 act 24, FLuc stim CS 0, FLuc inhib CS 97*, NF-kB expr up 0.17 and APP 5'UTR act 9.
For O=c1c(-c2cc3ccccc3o2)[n+]([O-])c2ccccc2n1OCc1ccccn1 the results were STAT1 act 142*, FLuc stim CS 0.7, FLuc inhib CS 34, NF-kB expr up 2.1 and APP 5'UTR act 10.
For Cc1ccc2c(c1)/C(=N/OC(=O)c1ccc(F)cc1)CCS2 the results were STAT1 act 101, FLuc stim CS 0.7, FLuc inhib CS 27, Pf gamet viab 14, NF-kB expr up 0.93 and APP 5'UTR act 9.
CNC(=O)c1ccsc1NC(=O)c1ccc2c(c1)CCCC2 was read as STAT1 act 131*, FLuc stim CS 0.3, FLuc inhib CS 74*, NF-kB expr up 0.94 and APP 5'UTR act 63.
`COc1c([N+](=O)[O-])cc(C(=O)NNC(=O)c2ccc(C)cc2)cc1[N+](=O)[O-]` gave Pf gamet viab 4.
Cc1ccc(C(=O)c2cc([N+](=O)[O-])ccc2N2CCCCC2)c(C)c1 was read as STAT1 act 100, FLuc stim CS 1.1, FLuc inhib CS -10, NF-kB expr up 3.9* and APP 5'UTR act -96.
For O=C(/C=C\Nc1cccc(F)c1)c1ccc2c(c1)OCO2 the results were STAT1 act 63, FLuc stim CS 0.1, FLuc inhib CS 90*, Pf gamet viab -13, NF-kB expr up 2.3 and APP 5'UTR act 196*.
`COc1ccc(NC(=O)CNc2ccc(C#N)cc2)cc1` gave STAT1 act 110, FLuc stim CS 1.1, FLuc inhib CS -8, Pf gamet viab -11, NF-kB expr up 1.2 and APP 5'UTR act 22.
For O=C1NC(=O)/C(=C\c2ccc(Oc3cnccn3)cc2)S1 the results were STAT1 act 140*, FLuc stim CS 0.8, FLuc inhib CS 24, Pf gamet viab 12, NF-kB expr up 2.2 and APP 5'UTR act 33.
O=C(COc1ccccc1-c1ccccc1)N/N=C/c1cccc2ccccc12 was read as STAT1 act 108, FLuc stim CS 1.1, FLuc inhib CS -11, Pf gamet viab -10, NF-kB expr up 4.1* and APP 5'UTR act -95.
For Cc1cc(C)cc(C(=O)Nc2nnc(SCC(=O)N3CCCc4ccccc43)s2)c1 the results were STAT1 act 99, FLuc stim CS 1, FLuc inhib CS 1, NF-kB expr up 1.1 and APP 5'UTR act -2.
`CC(C)Nc1cc(C(C)(C)C)nc2c(-c3ccccc3)cnn12` gave Pf gamet viab 10.
Screening O=C(Nc1cccc(-c2nc3ccccc3s2)c1)c1cc(-n2cnnc2)ccc1Cl returned STAT1 act 106, FLuc stim CS 0.9, FLuc inhib CS 10, NF-kB expr up 0.84 and APP 5'UTR act 31.
`CC(C)c1ccc(Nc2nc(CC(=O)O)cs2)cc1` gave STAT1 act 115, FLuc stim CS 0.3, FLuc inhib CS 71*, Pf gamet viab -12, NF-kB expr up 7.2* and APP 5'UTR act 242*.
O=C(/C=C/Nc1cccc([N+](=O)[O-])c1)c1cccs1 was read as STAT1 act 139*, FLuc stim CS 0.5, FLuc inhib CS 51*, Pf gamet viab -24, NF-kB expr up 7.5* and APP 5'UTR act 184*.
For Cn1nnnc1SCC(=O)Nc1ccc2c(c1)OCO2 the results were STAT1 act 141*, FLuc stim CS 1, FLuc inhib CS -2, NF-kB expr up 1.9 and APP 5'UTR act -2.
Screening COc1ccc(-c2nc3ccc([N+](=O)[O-])cc3o2)cc1 returned STAT1 act 111, FLuc stim CS 0.9, FLuc inhib CS 6, NF-kB expr up 2.8 and APP 5'UTR act 150*.
COc1ccc(/C=C/C2=NN(C)C(=O)CC2)cc1 was read as STAT1 act 127, FLuc stim CS 0.2, FLuc inhib CS 81*, NF-kB expr up 3.4* and APP 5'UTR act 149*.
For COC(=O)/C(C#N)=C1/C=Cc2ccccc2N1 the results were STAT1 act 130*, FLuc stim CS 1, FLuc inhib CS 4, Pf gamet viab -13, NF-kB expr up 1.7 and APP 5'UTR act 24.
`Cc1ccc(N=Nc2ccc3ccccc3c2O)cc1` gave Pf gamet viab 23.
